Test results: ChEMBL document CHEMBL4033670, “Synthesis, characterization, molecular docking and in vitro antimalarial properties of new carboxamides bearing sulphonamide” (Eur J Med Chem, 2017)
One block for each compound: values may come before it.

Experiments:
Type in all cases: functional
[1] = Antioxidant activity assessed as inhibition of DPPH radical generation at 3 mg/ml after 20 mins under dark condition by UV-Visible spectrophotometric analysis relative to control
Summary of the method: (§1)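 Test compounds were made up in ethanol at 1.0, 2.0, 3.0, 4.0 and 5.0 mg/mL (solution concentrations before mixing). 1 mL of each was shaken with 4 mL of 0.1 mM ethanolic DPPH and kept in the dark at room temperature for 20 min. The decrease in A517 was read against an ethanol baseline. A DPPH blank had no compound. Scavenging % = [(Ac − As)/Ac] × 100.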

[2] = Antioxidant activity assessed as inhibition of DPPH radical generation at 5 mg/ml after 20 mins under dark condition by UV-Visible spectrophotometric analysis relative to control; summary of the method: as §1
[3] = Antioxidant activity assessed as inhibition of DPPH radical generation at 4 mg/ml after 20 mins under dark condition by UV-Visible spectrophotometric analysis relative to control; summary of the method: as §1
[4] = Antioxidant activity assessed as inhibition of DPPH radical generation at 1 mg/ml after 20 mins under dark condition by UV-Visible spectrophotometric analysis relative to control; summary of the method: as §1
[5] = Antioxidant activity assessed as inhibition of DPPH radical generation at 2 mg/ml after 20 mins under dark condition by UV-Visible spectrophotometric analysis relative to control; summary of the method: as §1
[6] = Antioxidant activity assessed as DPPH radical scavenging activity after 20 mins under dark condition by UV-Visible spectrophotometric analysis; summary of the method: as §1
Plasmodium falciparum = experiment: Antimalarial activity against ring stage chloroquine-resistant Plasmodium falciparum W2 preincubated for 48 hrs measured after 48 hrs in presence of 10% human serum by YOYO-1 dye-based FACS analysis
Summary of the method: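 Sorbitol-synchronized ring-stage W2 parasites at 0.1% parasitemia grown 48 h in RPMI-1640 + 10% human serum under 3% O2/6% CO2/91% N2 with inhibitors (from 1000× DMSO stocks), no media change. Fixed 48 h in 1% formaldehyde/PBS pH 7.4 at room temperature. Stained with 1 nM YOYO-1 in 0.1% Triton X-100/PBS. Parasitemia read by flow cytometry.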

[7] = Antioxidant activity assessed as inhibition of DPPH radical generation at 0.02 mg/ml after 20 mins under dark condition by UV-Visible spectrophotometric analysis relative to control
[8] = Antioxidant activity assessed as inhibition of DPPH radical generation at 0.05 mg/ml after 20 mins under dark condition by UV-Visible spectrophotometric analysis relative to control
[9] = Antioxidant activity assessed as inhibition of DPPH radical generation at 0.03 mg/ml after 20 mins under dark condition by UV-Visible spectrophotometric analysis relative to control
[10] = Antioxidant activity assessed as inhibition of DPPH radical generation at 0.04 mg/ml after 20 mins under dark condition by UV-Visible spectrophotometric analysis relative to control
[11] = Antioxidant activity assessed as inhibition of DPPH radical generation at 0.01 mg/ml after 20 mins under dark condition by UV-Visible spectrophotometric analysis relative to control

IC50 [6]: 0.73 mM
SMILES: CC(=O)c1ccc(NC(=O)C(Cc2c[nH]c3ccccc23)N(C(=O)c2ccccc2)S(=O)(=O)c2ccc([N+](=O)[O-])cc2)cc1 (stereo unspecified)
inhibition [1]: 23.5% | inhibition [2]: 24.3% | inhibition [3]: 24% | inhibition [4]: 22.1% | inhibition [5]: 22.9%

SMILES: CC(=O)c1ccc(NC(=O)C2CCCN2S(=O)(=O)c2ccc(C)cc2)cc1 (stereo unspecified)
MIC99 (Plasmodium falciparum): 1.45 µM | inhibition [1]: 20.7% | inhibition [2]: 20.7% | inhibition [3]: 20.7% | inhibition [4]: 20.6% | inhibition [5]: 20.7% | IC50 [6]: 36 mM

SMILES: CCC(C)C(C(=O)Nc1ccc(C(C)=O)cc1)N(C(=O)c1ccccc1)S(=O)(=O)c1ccc(C)cc1 (stereo unspecified)
MIC99 (Plasmodium falciparum): 5.11 µM | inhibition [1]: 33.4% | inhibition [2]: 47.3% | inhibition [3]: 41% | inhibition [4]: 18.6% | inhibition [5]: 25.7% | IC50 [6]: 10 mM

SMILES: C=C[C@H]1CN2CC[C@H]1C[C@H]2[C@H](O)c1ccnc2ccc(OC)cc12 [QUININE]
MIC99 (Plasmodium falciparum): 0.83 µM

SMILES: CC(=O)c1ccc(NC(=O)C(CC(C)C)N(C(=O)c2ccccc2)S(=O)(=O)c2ccc(C)cc2)cc1 (stereo unspecified)
MIC99 (Plasmodium falciparum): 0.17 µM | inhibition [1]: 63.1% | inhibition [2]: 71.3% | inhibition [3]: 67.2% | inhibition [4]: 54% | inhibition [5]: 58.1% | IC50 [6]: 11 mM

SMILES: CC(=O)c1ccc(NC(=O)CN(C(=O)c2ccccc2)S(=O)(=O)c2ccc(C)cc2)cc1
MIC99 (Plasmodium falciparum): 0.72 µM | inhibition [1]: 18.2% | inhibition [2]: 18.7% | inhibition [3]: 18.4% | inhibition [4]: 17.9% | inhibition [5]: 18.1% | IC50 [6]: 102 mM

SMILES: CC(=O)c1ccc(NC(=O)CN(C(=O)c2ccccc2)S(=O)(=O)c2ccccc2)cc1
MIC99 (Plasmodium falciparum): 0.97 µM | inhibition [1]: 40.7% | inhibition [2]: 45.4% | inhibition [3]: 40.9% | inhibition [4]: 40.5% | inhibition [5]: 40.5% | IC50 [6]: 32 mM

SMILES: CC(=O)c1ccc(NC(=O)C(Cc2ccccc2)N(C(=O)c2ccccc2)S(=O)(=O)c2ccc([N+](=O)[O-])cc2)cc1 (stereo unspecified)
MIC99 (Plasmodium falciparum): 0.08 µM | inhibition [1]: 34.5% | inhibition [2]: 49.2% | inhibition [3]: 40% | inhibition [4]: 19.3% | inhibition [5]: 26.8% | IC50 [6]: 39 mM

SMILES: CC(=O)c1ccc(NC(=O)CN(C(=O)c2ccccc2)S(=O)(=O)c2ccc([N+](=O)[O-])cc2)cc1
MIC99 (Plasmodium falciparum): 0.18 µM | inhibition [1]: 20.6% | inhibition [2]: 20.7% | inhibition [3]: 20.7% | inhibition [4]: 20.6% | inhibition [5]: 20.6% | IC50 [6]: 58 mM

IC50 [6]: 0.34 mM
SMILES: O=C1O[C@H]([C@@H](O)CO)C(O)=C1O [ASCORBIC ACID]
inhibition [7]: 20% | inhibition [8]: 40% | inhibition [9]: 25% | inhibition [10]: 30% | inhibition [11]: 15%

SMILES: CC(=O)c1ccc(NC(=O)C(C(C)C)N(C(=O)c2ccccc2)S(=O)(=O)c2ccccc2)cc1 (stereo unspecified)
MIC99 (Plasmodium falciparum): 1.7 µM | inhibition [1]: 47.5% | inhibition [2]: 54.2% | inhibition [3]: 52.2% | inhibition [4]: 32.1% | inhibition [5]: 41.3% | IC50 [6]: 13 mM

SMILES: CC(=O)c1ccc(NC(=O)C2CC(O)CN2S(=O)(=O)c2ccc([N+](=O)[O-])cc2)cc1 (stereo unspecified)
MIC99 (Plasmodium falciparum): 0.32 µM | inhibition [1]: 58.7% | inhibition [2]: 70.7% | inhibition [3]: 60.1% | inhibition [4]: 43.2% | IC50 [6]: 7.1 mM

SMILES: CC(=O)c1ccc(NC(=O)C(CC(C)C)N(C(=O)c2ccccc2)S(=O)(=O)c2ccc([N+](=O)[O-])cc2)cc1 (stereo unspecified)
MIC99 (Plasmodium falciparum): 0.06 µM | inhibition [1]: 62.3% | inhibition [2]: 81.3% | inhibition [3]: 71% | inhibition [4]: 45% | IC50 [6]: 8.4 mM

SMILES: CCN(CC)CCCC(C)Nc1ccnc2cc(Cl)ccc12 (stereo unspecified) [CHLOROQUINE]
MIC99 (Plasmodium falciparum): 0.06 µM

IC50 [6]: 51 mM
SMILES: CC(=O)c1ccc(NC(=O)C(Cc2c[nH]c3ccccc23)N(C(=O)c2ccccc2)S(=O)(=O)c2ccccc2)cc1 (stereo unspecified)
inhibition [1]: 47% | inhibition [2]: 61.2% | inhibition [3]: 54.1% | inhibition [4]: 31.7% | inhibition [5]: 39.4%

SMILES: CC(=O)c1ccc(NC(=O)C(CC(C)C)N(C(=O)c2ccccc2)S(=O)(=O)c2ccccc2)cc1 (stereo unspecified)
MIC99 (Plasmodium falciparum): 0.26 µM | inhibition [1]: 40.7% | inhibition [2]: 52.2% | inhibition [3]: 46.9% | inhibition [4]: 27.7% | inhibition [5]: 54.2% | IC50 [6]: 3.2 mM

SMILES: CC(=O)c1ccc(NC(=O)C2CC(O)CN2S(=O)(=O)c2ccc(C)cc2)cc1 (stereo unspecified)
MIC99 (Plasmodium falciparum): 2.27 µM | inhibition [1]: 12.7% | inhibition [2]: 13% | inhibition [3]: 12.9% | inhibition [4]: 12.4% | inhibition [5]: 12.5% | IC50 [6]: 25 mM

SMILES: CC(=O)c1ccc(NC(=O)C2CCCN2S(=O)(=O)c2ccc([N+](=O)[O-])cc2)cc1 (stereo unspecified)
MIC99 (Plasmodium falciparum): 6.74 µM | inhibition [1]: 24.3% | inhibition [2]: 25.6% | inhibition [3]: 25.3% | inhibition [4]: 22.7% | inhibition [5]: 23.5% | IC50 [6]: 19 mM

SMILES: CC(=O)c1ccc(NC(=O)C(Cc2ccccc2)N(C(=O)c2ccccc2)S(=O)(=O)c2ccc(C)cc2)cc1 (stereo unspecified)
MIC99 (Plasmodium falciparum): 0.78 µM | inhibition [1]: 39.6% | inhibition [2]: 53.6% | inhibition [3]: 48.5% | inhibition [4]: 25.4% | inhibition [5]: 32.7% | IC50 [6]: 7.6 mM

SMILES: CC(=O)c1ccc(NC(=O)C2CCCN2S(=O)(=O)c2ccccc2)cc1 (stereo unspecified)
MIC99 (Plasmodium falciparum): 0.11 µM | inhibition [1]: 29.1% | inhibition [2]: 35.7% | inhibition [3]: 33.4% | inhibition [4]: 22.8% | inhibition [5]: 25.8% | IC50 [6]: 69 mM

SMILES: CC(=O)c1ccc(NC(=O)C2CC(O)CN2S(=O)(=O)c2ccccc2)cc1 (stereo unspecified)
MIC99 (Plasmodium falciparum): 0.16 µM | inhibition [1]: 49.8% | inhibition [2]: 58.7% | inhibition [3]: 54.5% | inhibition [4]: 40.2% | inhibition [5]: 57% | IC50 [6]: 3.8 mM

SMILES: CC(=O)c1ccc(NC(=O)C(C(C)C)N(C(=O)c2ccccc2)S(=O)(=O)c2ccc([N+](=O)[O-])cc2)cc1 (stereo unspecified)
MIC99 (Plasmodium falciparum): 1.57 µM | inhibition [1]: 29.8% | inhibition [2]: 27.4% | inhibition [3]: 27.2% | inhibition [4]: 29.8% | inhibition [5]: 29.8% | IC50 [6]: 6.8 mM

SMILES: CC(=O)c1ccc(NC(=O)C(Cc2ccccc2)N(C(=O)c2ccccc2)S(=O)(=O)c2ccccc2)cc1 (stereo unspecified)
MIC99 (Plasmodium falciparum): 0.9 µM | inhibition [1]: 7.21% | inhibition [2]: 11% | inhibition [3]: 9.28% | inhibition [4]: 2.18% | inhibition [5]: 4.37% | IC50 [6]: 11 mM

SMILES: CC(=O)c1ccc(NC(=O)C(C(C)C)N(C(=O)c2ccccc2)S(=O)(=O)c2ccc(C)cc2)cc1 (stereo unspecified)
MIC99 (Plasmodium falciparum): 2.82 µM | inhibition [1]: 29.7% | inhibition [2]: 42.7% | inhibition [3]: 36.6% | inhibition [4]: 15.6% | inhibition [5]: 22.7% | IC50 [6]: 12 mM

SMILES: CCC(C)C(C(=O)Nc1ccc(C(C)=O)cc1)N(C(=O)c1ccccc1)S(=O)(=O)c1ccccc1 (stereo unspecified)
MIC99 (Plasmodium falciparum): 1.25 µM | inhibition [1]: 14.2% | inhibition [2]: 16.8% | inhibition [3]: 15.5% | inhibition [4]: 9.71% | inhibition [5]: 11.3% | IC50 [6]: 8.6 mM

IC50 [6]: 0.045 mM
SMILES: CC(=O)c1ccc(NC(=O)C(Cc2c[nH]c3ccccc23)N(C(=O)c2ccccc2)S(=O)(=O)c2ccc(C)cc2)cc1 (stereo unspecified)
inhibition [1]: 39.5% | inhibition [2]: 39.5% | inhibition [3]: 39.5% | inhibition [4]: 39.5% | inhibition [5]: 58%

SMILES: CCC(C)C(C(=O)Nc1ccc(C(C)=O)cc1)N(C(=O)c1ccccc1)S(=O)(=O)c1ccc([N+](=O)[O-])cc1 (stereo unspecified)
MIC99 (Plasmodium falciparum): 0.2 µM | inhibition [1]: 42.1% | inhibition [2]: 53.2% | inhibition [3]: 48.4% | inhibition [4]: 28.6% | inhibition [5]: 31.7% | IC50 [6]: 50 mM
